Assay [1] concerns the target T1, Muscarinic acetylcholine receptor M1 (Homo sapiens) (UniProt P11229).
T1 sequence (whole entry): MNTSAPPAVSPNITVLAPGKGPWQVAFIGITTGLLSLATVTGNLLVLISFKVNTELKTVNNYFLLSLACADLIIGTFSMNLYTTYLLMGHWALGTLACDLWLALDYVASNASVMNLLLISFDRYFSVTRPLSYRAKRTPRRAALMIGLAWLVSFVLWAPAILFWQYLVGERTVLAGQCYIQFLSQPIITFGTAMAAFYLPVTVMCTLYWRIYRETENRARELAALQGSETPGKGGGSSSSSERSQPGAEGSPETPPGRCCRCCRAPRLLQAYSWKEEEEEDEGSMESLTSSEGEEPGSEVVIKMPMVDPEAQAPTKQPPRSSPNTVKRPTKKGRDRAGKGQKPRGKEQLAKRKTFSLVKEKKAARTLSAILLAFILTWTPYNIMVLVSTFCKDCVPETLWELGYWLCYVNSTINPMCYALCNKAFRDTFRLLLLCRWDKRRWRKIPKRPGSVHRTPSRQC
In words: Partial agonist activity at EGFP-fused human M1 receptor N-terminal truncated at 17 residues expressed in HEK293 cells assessed as inhibition of carbachol induced calcium response at 1 uM by fluorescence assay relative to control. The class given is functional, cell-based.

Assay [2] concerns the target T2, Muscarinic acetylcholine receptor M1 (Homo sapiens, UniProt P11229).
T2 sequence (P11229 whole entry): T1 sequence (whole entry)
Kind of assay: Displacement of [3H]NMS from EGFP-fused human M1 receptor N-terminal truncated at 17 residues expressed in HEK293 cells after 22 hrs by liquid scintillation counting. The class given is cell-based.

The target of assay [3] is T2, Muscarinic acetylcholine receptor M1. Type of assay: cell-based, HEK293.
Assay [4] has as its target Muscarinic acetylcholine receptor M3 (Homo sapiens) (UniProt P20309). Kind of assay: Antagonist activity at human M3 receptor in HEK293 cells assessed as inhibition of 20 uM carbachol induced calcium response at 10 uM by fluorescence assay. Type of assay: functional, cell-based. An outline of the steps: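 Nontransfected HEK cells (endogenous M3) loaded with 5 μM Indo-1 AM, 45 min, 37 °C, trypsin/EDTA harvested, suspended at 10⁶ cells/mL in Hepes buffer with 1 mg/mL BSA. Calcium read at 37 °C as 400 nm emission (338 nm excitation), peak normalized to 20 μM digitonin maximum.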

Assay [5] has as its target T1, Muscarinic acetylcholine receptor M1 (Homo sapiens). In words: (§1) Antagonist activity at EGFP-fused human M1 receptor N-terminal truncated at 17 residues expressed in HEK293 cells assessed as inhibition of carbachol induced calcium response by fluorescence assay. The class given is functional, cell-based.
In assay [6] the target is T2, Muscarinic acetylcholine receptor M1. The description is as §1. The class given is functional, cell-based.
Assay [7] has as its target T1, Muscarinic acetylcholine receptor M1 (Homo sapiens). Kind of assay: Allosteric modulation of EGFP-fused human M1 receptor N-terminal truncated at 17 residues expressed in HEK293 cells after 4 hrs by FRET assay in presence of para-LRB-AC42. Type of assay: cell-based. An outline of the steps: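 EGFP emission was read at 510 nm with excitation at 470 nm. Specific signal was the difference from 20 μM atropine. Kx and α came from an allosteric model fit, with three or more independent runs done in duplicate.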

The target in assay [8] is T2, Muscarinic acetylcholine receptor M1. In words: Partial agonist activity at EGFP-fused human M1 receptor N-terminal truncated at 17 residues expressed in HEK293 cells assessed as induction of calcium response by fluorescence assay. The class given is functional, cell-based. The essentials: (§2)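 Stably transfected HEK293 cells (hygromycin-selected) were loaded with 5 μM Indo-1 AM for 45 min at 37 °C, then suspended at 10⁶ cells/mL in Hepes buffer with BSA. […] EC50 and Emax are mean ± SD of two determinations.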

Assay [9] addresses T1, Muscarinic acetylcholine receptor M1 (Homo sapiens). As to conditions: HEK293, 10 uM.
Assay [10] addresses T2, Muscarinic acetylcholine receptor M1. Kind of assay: Partial agonist activity at human full length M1 receptor expressed in HEK293 cells assessed as induction of calcium response by fluorescence assay. The class given is functional, cell-based. An outline of the steps: as §2
Assay [11] shares this target. Kind of assay: Partial agonist activity at EGFP-fused human full length M1 receptor expressed in HEK293 cells assessed as induction of calcium response by fluorescence assay. The class given is functional, cell-based. An outline of the steps: as §2
Assay [12] has the same target. Kind of assay: Partial agonist activity at EGFP-fused human M1 receptor N-terminal truncated at 11 residues expressed in HEK293 cells assessed as induction of calcium response by fluorescence assay. Type of assay: functional, cell-based. The essentials: as §2
The target in assay [13] is T1, Muscarinic acetylcholine receptor M1 (Homo sapiens). The conditions noted are these: HEK293, 200 nM.
The target is the same in assay [14]. As to conditions: HEK293, 10 uM. This is another data set of the same source.
For assay [15], the target named is T2, Muscarinic acetylcholine receptor M1. Kind of assay: Displacement of [3H]NMS from EGFP-fused human M1 receptor N-terminal truncated at 17 residues expressed in HEK293 cells assessed as reduction of [3H]NMS dissociation rate after 22 hrs by liquid scintillation counting. Type of assay: cell-based. In general terms: Loss of bound radioactivity is the signal in a displacement assay; it reports binding, not function.

For assay [16], the target named is T1, Muscarinic acetylcholine receptor M1 (Homo sapiens). In words: Binding affinity to EGFP-fused human M1 receptor N-terminal truncated at 17 residues expressed in HEK293 cells assessed as maximal amplitude after 4 hrs by FRET assay. Type of assay: cell-based. The essentials:
(§3)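 EGFP emission was read at 510 nm; specific binding is atropine-sensitive fluorescence extinction. Kd, maximal FRET amplitude and Ki/Kx/α come from Hill or competitive/allosteric fits, mean ± SE, n≥3.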

Assay [17] concerns the target T2, Muscarinic acetylcholine receptor M1. Kind of assay: Binding affinity to EGFP-fused human M1 receptor N-terminal truncated at 17 residues expressed in HEK293 cells after 4 hrs by FRET assay. The class given is cell-based. The essentials: as §3
Assay [18] deals with T1, Muscarinic acetylcholine receptor M1 (Homo sapiens). Kind of assay: Partial agonist activity at EGFP-fused human M1 receptor N-terminal truncated at 17 residues expressed in HEK293 cells assessed as inhibition of carbachol induced calcium response at […] by fluorescence assay. Type of assay: functional, cell-based.
Assay [19] shares this target. The conditions noted are these: HEK293.

The structures appear in SMILES notation. The source made the active and inactive calls. The rule behind the calls is not given here.

Chain of Muscarinic acetylcholine receptor M3 (Homo sapiens) (P20309 whole entry, looked up): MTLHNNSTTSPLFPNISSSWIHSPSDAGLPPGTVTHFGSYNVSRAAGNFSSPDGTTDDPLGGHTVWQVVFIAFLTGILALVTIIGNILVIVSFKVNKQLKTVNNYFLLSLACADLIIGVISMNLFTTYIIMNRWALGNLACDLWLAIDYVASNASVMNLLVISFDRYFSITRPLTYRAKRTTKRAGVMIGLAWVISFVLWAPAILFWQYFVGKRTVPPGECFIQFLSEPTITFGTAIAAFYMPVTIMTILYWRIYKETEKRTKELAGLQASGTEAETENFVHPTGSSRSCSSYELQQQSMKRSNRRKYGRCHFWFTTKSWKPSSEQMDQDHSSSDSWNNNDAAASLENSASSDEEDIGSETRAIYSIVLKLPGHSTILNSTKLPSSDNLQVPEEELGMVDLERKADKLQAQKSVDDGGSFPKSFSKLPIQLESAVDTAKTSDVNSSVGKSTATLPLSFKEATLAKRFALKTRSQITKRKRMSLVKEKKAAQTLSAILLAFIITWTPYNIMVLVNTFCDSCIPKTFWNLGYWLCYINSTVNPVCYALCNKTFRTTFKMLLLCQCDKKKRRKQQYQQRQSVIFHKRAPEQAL

As usually defined, the Emax is the maximal effect, on the per cent scale that the assay sets. Turning to `CCN(CC)c1ccc2c(-c3ccc(S(=O)(=O)[O-])cc3S(=O)(=O)NCCCCCC3CCN(CCCC(=O)c4ccccc4C)CC3)c3ccc(=[N+](CC)CC)cc-3oc2c1`, in assay [1], the Emax is 20%.
In general, Ki refers to a dissociation constant, usually derived from enzyme kinetics or from competition with a known ligand. Read a low Ki as a stronger hold on the target. In general, IC50 refers to the concentration at which inhibition is half-maximal. With `Cc1ccccc1C(=O)CCCN1CCC(CCCCCN)CC1`, the Ki is 1.95 µM in assay [2] and 1.29 µM in [3]. For the same compound, in [4], the inhibition entry is “inactive”. The inhibition entry in assay [5] is “Dose-dependent effect”. For the same compound, in [6], the half-maximal inhibitory concentration (IC50) amounted to 3.7 µM.
As for `Clc1ccc2c(c1)N=C(N1CCNCC1)c1ccccc1N2` [N-DESMETHYLCLOZAPINE], the inhibition constant Ki in [2] is 0.0603 µM. Further, the pKx in [7] amounted to 6.92.
Usually EC50 stands for the midpoint of the concentration-response curve. With `CCCCC1CCN(CCCC(=O)c2ccccc2C)CC1`, the inhibition constant (Ki) in assay [2] is 1.74 µM; in assay [3], 0.891 µM. The EC50 in [8] came to 0.45 µM; in [10] it was 0.74 µM; in [11], 0.21 µM; in assay [12], 0.72 µM. The inhibition result in assay [9], in assay [13] and in [14] was “inactive” each time.
The Kd is a measure of binding affinity in units of concentration. On to `CCN(CC)c1ccc2c(-c3ccc(S(=O)(=O)NCCCCCC4CCN(CCCC(=O)c5ccccc5C)CC4)cc3S(=O)(=O)[O-])c3ccc(=[N+](CC)CC)cc-3oc2c1`, for which the EC50 in assay [15] was 25.1 µM. For the same compound, the affinity in assay [2] corresponds to a Ki of 1 µM. Moreover, the Activity in assay [16] was 26.5%. In addition, in [4], the inhibition result was “inactive”. The Kd in [17] was 0.794 µM. Besides, the inhibition entry in assay [5] is “Dose-dependent effect”. Further, the half-maximal inhibitory concentration (IC50) in assay [6] stood at 0.3 µM.
The compound `CCN(CC)c1ccc2c(-c3ccc(S(=O)(=O)O)cc3S(=O)(=O)[O-])c3ccc(=[N+](CC)CC)cc-3oc2c1` showed an inhibition constant (Ki) in [2] of over 1000 µM. For the same compound, the outcome in assay [18] was inactive.
Compound `COc1cc2c(cc1OC)[C@@]13CCN4CC5=CCO[C@H]6CC(=O)N2[C@H]1[C@H]6[C@H]5C[C@H]43` [BRUCINE] showed an inhibition constant (Ki) in [3] of 44.7 µM. In assay [19], this compound returned a pKx of 4.59.
Consider `C#C[C@]1(O)CC[C@H]2[C@@H]3CC[C@H]4Cc5nc6nc7ccccc7n6cc5C[C@]4(C)[C@H]3CC[C@@]21C`, for which, in [7], the pKx was 5.03.

These data come from ChEMBL document CHEMBL2203158, “Fluorescent derivatives of AC-42 to probe bitopic orthosteric/allosteric binding mechanisms on muscarinic M1 receptors” (J Med Chem, 2012).
